Experimental data as given in ChEMBL document CHEMBL2163257 (J Med Chem, 2012).

The compounds below were run against T1, Histamine H2 receptor (Homo sapiens, UniProt P25021) (assay: Intrinsic agonist activity at human H2R-Gsalphas expressed in Sf9 cells by steady state GTPase activity assay relative to histamine). Conditions: not given.
T1 sequence (P25021 whole entry): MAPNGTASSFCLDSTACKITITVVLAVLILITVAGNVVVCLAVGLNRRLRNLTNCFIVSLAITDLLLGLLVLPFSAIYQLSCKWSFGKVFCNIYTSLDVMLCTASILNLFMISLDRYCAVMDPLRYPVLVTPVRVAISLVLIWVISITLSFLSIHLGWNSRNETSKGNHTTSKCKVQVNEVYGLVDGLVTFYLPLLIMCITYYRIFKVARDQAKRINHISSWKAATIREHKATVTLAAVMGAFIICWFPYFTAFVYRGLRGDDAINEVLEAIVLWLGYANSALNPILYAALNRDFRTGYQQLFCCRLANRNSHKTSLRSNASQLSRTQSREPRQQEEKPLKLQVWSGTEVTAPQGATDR
Format: functional
Method in brief: (§1)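 Steady-state GTPase assay with Sf9 membranes (5–20 µg protein) expressing hH2R- or gpH2R-Gsαs, in 50 mM Tris-HCl pH 7.4. Mix: 1.0 mM MgCl2, 100 µM EDTA, 100 nM GTP, 100 µM AppNHp, 5 mM creatine phosphate, creatine kinase, 0.2% BSA, ligand 0.1 nM–10 µM. After 2 min at 25 °C, [γ-32P]GTP or [γ-33P]GTP was added and reacted 20 min at 25 °C. Charcoal stop; released Pi counted. Emax referenced to histamine (1.0). Two to six experiments, duplicate.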
Compound `Cc1nc(N)sc1CCCN/C(N)=N/C(=O)CCc1ccccc1` has an Intrinsic activity of 0.79.
`N/C(=N\C(=O)CCCCCCCCC(=O)/N=C(\N)NCCCc1ncn[nH]1)NCCCc1ncn[nH]1` showed an Intrinsic activity of 0.49.
Work on `Cc1nc(N)sc1CCCN/C(N)=N/C(=O)CCCCCCCC(=O)/N=C(\N)NCCCc1sc(N)nc1C` yielded an Intrinsic activity of 0.48.
Compound `N/C(=N\C(=O)CCCCCCCCCCCCCCC(=O)/N=C(\N)NCCCc1cnc(N)s1)NCCCc1cnc(N)s1` has an Intrinsic activity of 0.14.
`Cc1nc(N)sc1CCCN/C(N)=N/C(=O)CCCCCCCCCCC(=O)/N=C(\N)NCCCc1sc(N)nc1C` was tested, and the Intrinsic activity was 0.46.
In the case of `Cc1nc(N)sc1CCN` [AMTHAMINE], the Intrinsic activity is reported as 0.91.
`Cc1nc(N)sc1CCCN/C(N)=N/C(=O)CCCCC(=O)/N=C(\N)NCCCc1sc(N)nc1C` gave an Intrinsic activity of 0.68.

What follows are compounds tested against T1, Histamine H2 receptor (assay: Agonist activity at human H2R-Gsalphas expressed in Sf9 cells at 0.1 nM to 10 uM by steady state GTPase activity assay). Conditions: not given.
For `NC(=NCCCc1nnc[nH]1)NC(=O)CCCCCCCCC(=O)NC(N)=NCCCc1nnc[nH]1`, the EC50 was 151 nM.

These compounds were tested against Histamine H2 receptor (Cavia porcellus) (UniProt P47747) (assay: Intrinsic agonist activity at guinea pig H2R-Gsalphas expressed in Sf9 cells by steady state GTPase activity assay relative to histamine). Conditions: not given.
Sequence of Histamine H2 receptor (Cavia porcellus) (P47747 whole entry): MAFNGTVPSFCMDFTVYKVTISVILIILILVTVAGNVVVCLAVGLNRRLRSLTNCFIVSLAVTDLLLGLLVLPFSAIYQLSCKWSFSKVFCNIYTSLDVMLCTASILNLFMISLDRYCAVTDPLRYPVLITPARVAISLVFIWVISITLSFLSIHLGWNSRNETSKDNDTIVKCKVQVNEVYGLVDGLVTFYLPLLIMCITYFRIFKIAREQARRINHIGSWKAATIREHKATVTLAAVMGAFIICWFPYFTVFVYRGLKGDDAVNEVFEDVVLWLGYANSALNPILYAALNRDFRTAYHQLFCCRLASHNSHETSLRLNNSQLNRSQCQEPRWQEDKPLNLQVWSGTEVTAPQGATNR
Format: functional
Method in brief: as §1
`N/C(=N\C(=O)CCCCCCCCCCCCCCCCCCCCC(=O)/N=C(\N)NCCCc1c[nH]cn1)NCCCc1c[nH]cn1` showed an Intrinsic activity of 0.19.
With `Cc1nc(N)sc1CCCN/C(N)=N/C(=O)CCc1ccccc1` the Intrinsic activity was 0.76.
`N/C(=N\C(=O)CCCCCCCCC(=O)/N=C(\N)NCCCc1ncn[nH]1)NCCCc1ncn[nH]1` was tested, and the Intrinsic activity was 0.95.
Compound `Cc1nc(N)sc1CCCN/C(N)=N/C(=O)CCCCCCCC(=O)/N=C(\N)NCCCc1sc(N)nc1C` has an Intrinsic activity of 0.9.
Compound `N/C(=N\C(=O)CCCCCCCCCCCCCCC(=O)/N=C(\N)NCCCc1cnc(N)s1)NCCCc1cnc(N)s1` has an Intrinsic activity of 0.59.
In the case of `Cc1nc(N)sc1CCCN/C(N)=N/C(=O)CCCCCCCCCCCCCCCCCCCCC(=O)/N=C(\N)NCCCc1sc(N)nc1C`, the Intrinsic activity is reported as 0.58.
For `N/C(=N\C(=O)CCCCCCCCCCCCCCCCCCCCC(=O)/N=C(\N)NCCCc1cnc(N)s1)NCCCc1cnc(N)s1`, the Intrinsic activity was 0.36.
`Cc1nc(N)sc1CCCN/C(N)=N/C(=O)CCCCCCCCCCC(=O)/N=C(\N)NCCCc1sc(N)nc1C` gave an Intrinsic activity of 0.66.
`Cc1nc(N)sc1CCN` [AMTHAMINE] gave an Intrinsic activity of 1.04.
With `Cc1nc(N)sc1CCCN/C(N)=N/C(=O)CCCCC(=O)/N=C(\N)NCCCc1sc(N)nc1C` the Intrinsic activity was 0.9.

These compounds were tested against Histamine H2 receptor (Cavia porcellus, UniProt P47747) (assay: Agonist activity at guinea pig H2R-Gsalphas expressed in Sf9 cells at 0.1 nM to 10 uM by steady state GTPase activity assay). Conditions: read-out: EC50.
Sequence of Histamine H2 receptor (Cavia porcellus, UniProt P47747) (P47747 whole entry): as the sequence (P47747 whole entry) above
Format: functional
Method in brief: as §1, with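 “counted.” for “counted. Emax referenced to histamine (1.0).”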
`Cc1nc(N)sc1CCCNC(=N)NC(=O)CCCCCCCCC(=O)NC(=N)NCCCc1sc(N)nc1C` showed an EC50 of 0.39 nM.

Each compound was assayed against Histamine H2 receptor (Cavia porcellus) (UniProt P47747) (assay: Intrinsic agonist activity at H2R in spontaneously beating guinea pig right atrium assessed as increase in heart rate relative to histamine). Conditions: Cardiac atrium.
Format: functional, tissue-based
Method in brief: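 Isolated spontaneously beating guinea pig right atrium. Ligand stocks (10 mM) and dilutions were made in fresh bath fluid. Tissue was washed for 30 min and equilibrated for 15 min. […] Emax is relative to maximal histamine heart-rate increase. Three to five experiments.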
`Cc1nc(N)sc1CCCN/C(N)=N/C(=O)CCCCCCCC(=O)/N=C(\N)NCCCc1sc(N)nc1C` gave an Intrinsic activity of 0.71.
`Cc1nc(N)sc1CCCN/C(N)=N/C(=O)CCCCCCCCCCCCCCCCCCCCC(=O)/N=C(\N)NCCCc1sc(N)nc1C` was tested, and the Intrinsic activity was 0.62.
With `Cc1nc(N)sc1CCCN/C(N)=N/C(=O)CCCCCCCCCCC(=O)/N=C(\N)NCCCc1sc(N)nc1C` the Intrinsic activity was 0.46.
`Cc1nc(N)sc1CCN` [AMTHAMINE] was tested, and the Intrinsic activity was 0.95.
For `Cc1nc(N)sc1CCCN/C(N)=N/C(=O)CCCCC(=O)/N=C(\N)NCCCc1sc(N)nc1C`, the Intrinsic activity was 0.88.

Each compound was assayed against Histamine H2 receptor (Cavia porcellus) (UniProt P47747) (assay: Agonist activity at H2R in spontaneously beating guinea pig right atrium assessed as increase in heart rate in presence of 100 uM H2R antagonist cimetidine). Conditions: Cardiac atrium.
Format: functional, tissue-based
For `Cc1nc(N)sc1CCCN/C(N)=N/C(=O)CCCCC(=O)/N=C(\N)NCCCc1sc(N)nc1C`, the %max was 46%.
